From ChEMBL document CHEMBL4689842, “EUbOPEN Chemogenomics Library wave 1” (2021)

Tested on: Fibroblast
Assay: Multiplex assay against human fibroblast
Format: toxicity, cell-based
Outline: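 Cells were classed with CellPathfinder machine-learning gating, first as Hoechst high-intensity objects or normal cells, then (normal cells) as healthy, pyknosed or fragmented nuclei, and finally (pyknosed cells) as mitotic or apoptotic. Staining of live cells at seeding used Hoechst33342, BioTracker Green Microtubule Cytoskeleton Dye, MitoTracker Red and Annexin V Alexa Fluor 680, with imaging on a CQ1 microscope at 37°C and 5% CO2 after compound addition. Tubulin, mitochondrial-mass and membrane-permeability phenotypes are per cents of healthy-nucleus cells.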

[1] = 12 h, 1 µM, compound concentration 1 uM, replicate 1
[2] = 12 h, 1 µM, compound concentration 1 uM, replicate 2
[3] = 12 h, 10 µM, compound concentration 10 uM, replicate 1
[4] = 12 h, 10 µM, compound concentration 10 uM, replicate 2
[5] = 24 h, 1 µM, compound concentration 1 uM, replicate 1
[6] = 24 h, 1 µM, compound concentration 1 uM, replicate 2
[7] = 24 h, 10 µM, compound concentration 10 uM, replicate 1
[8] = 24 h, 10 µM, compound concentration 10 uM, replicate 2
[9] = 48 h, 1 µM, compound concentration 1 uM, replicate 1
[10] = 48 h, 1 µM, compound concentration 1 uM, replicate 2
[11] = 48 h, 10 µM, compound concentration 10 uM, replicate 1
[12] = 48 h, 10 µM, compound concentration 10 uM, replicate 2

CCCSc1nc(N[C@@H]2C[C@H]2c2ccc(F)c(F)c2)c2nnn([C@@H]3C[C@H](OCCO)[C@@H](O)[C@H]3O)c2n1 [TICAGRELOR] was tested. Which “Population Apoptotic (%)” value [1] did it give?
The value was 55%.

What about the “Population Fragmented Nuclei (%)” value [1] of the same compound?
The value was 17%.

And the “Population Healthy Nuclei (%)” value [1]?
Its value is 48%.

What about the “Population Hoechst High Intensity Objects (%)” value [1] of the same compound?
The value was 9%.

What about the “Population Membrane Permeable-Phenotype (%)” value [1] of the same compound?
The value was 21%.

And the “Population Mitochondria Different-Phenotype (%)” value [1]?
Its value is 5%.

And the “Population Mitotic Cells (%)” value [1]?
The value was 44%.

And the “Population Normal (%)” value [1]?
Its value is 90%.

What about the “Population Pyknosed Nuclei (%)” value [1] of the same compound?
The value was 33%.

What about the “Population Tubulin-Different-Phenotype (%)” value [1] of the same compound?
The value was 46%.

What about the “Total Cell Count” value [1] of the same compound?
The value was 179.

What about the “Population Apoptotic (%)” value [2] of the same compound?
The value was 66%.

And the “Population Fragmented Nuclei (%)” value [2]?
The value was 1%.

What about the “Population Healthy Nuclei (%)” value [2] of the same compound?
The value was 93%.

What about the “Population Hoechst High Intensity Objects (%)” value [2] of the same compound?
Its value is 5%.

What about the “Population Membrane Permeable-Phenotype (%)” value [2] of the same compound?
Its value is 5%.

And the “Population Mitochondria Different-Phenotype (%)” value [2]?
Its value is 18%.

What about the “Population Mitotic Cells (%)” value [2] of the same compound?
Its value is 33%.

What about the “Population Normal (%)” value [2] of the same compound?
The value was 94%.

What about the “Population Pyknosed Nuclei (%)” value [2] of the same compound?
The value was 4%.

And the “Population Tubulin-Different-Phenotype (%)” value [2]?
The value was 13%.

What about the “Total Cell Count” value [2] of the same compound?
The value was 82.

And the “Population Apoptotic (%)” value [3]?
The value was 56%.

And the “Population Fragmented Nuclei (%)” value [3]?
Its value is 29%.

And the “Population Healthy Nuclei (%)” value [3]?
The value was 27%.

What about the “Population Hoechst High Intensity Objects (%)” value [3] of the same compound?
The value was 12%.

And the “Population Membrane Permeable-Phenotype (%)” value [3]?
Its value is 12%.

And the “Population Mitochondria Different-Phenotype (%)” value [3]?
The value was 78%.

And the “Population Mitotic Cells (%)” value [3]?
The value was 43%.

What about the “Population Normal (%)” value [3] of the same compound?
The value was 87%.

And the “Population Pyknosed Nuclei (%)” value [3]?
The value was 43%.

And the “Population Tubulin-Different-Phenotype (%)” value [3]?
Its value is 90%.

And the “Total Cell Count” value [3]?
Its value is 139.

And the “Population Apoptotic (%)” value [4]?
Its value is 75%.

What about the “Population Fragmented Nuclei (%)” value [4] of the same compound?
The value was 7%.

And the “Population Healthy Nuclei (%)” value [4]?
Its value is 79%.

What about the “Population Hoechst High Intensity Objects (%)” value [4] of the same compound?
The value was 11%.

What about the “Population Membrane Permeable-Phenotype (%)” value [4] of the same compound?
Its value is 43%.

What about the “Population Mitochondria Different-Phenotype (%)” value [4] of the same compound?
The value was 98%.

What about the “Population Mitotic Cells (%)” value [4] of the same compound?
Its value is 25%.

And the “Population Normal (%)” value [4]?
The value was 88%.

And the “Population Pyknosed Nuclei (%)” value [4]?
The value was 12%.

What about the “Population Tubulin-Different-Phenotype (%)” value [4] of the same compound?
The value was 96%.

And the “Total Cell Count” value [4]?
Its value is 67.

And the “Population Apoptotic (%)” value [5]?
The value was 43%.

And the “Population Fragmented Nuclei (%)” value [5]?
Its value is 18%.

What about the “Population Healthy Nuclei (%)” value [5] of the same compound?
Its value is 62%.

And the “Population Hoechst High Intensity Objects (%)” value [5]?
Its value is 9%.

And the “Population Membrane Permeable-Phenotype (%)” value [5]?
The value was 26%.

What about the “Population Mitochondria Different-Phenotype (%)” value [5] of the same compound?
The value was 12%.

What about the “Population Mitotic Cells (%)” value [5] of the same compound?
Its value is 56%.

What about the “Population Normal (%)” value [5] of the same compound?
Its value is 90%.

And the “Population Pyknosed Nuclei (%)” value [5]?
The value was 19%.

And the “Population Tubulin-Different-Phenotype (%)” value [5]?
Its value is 50%.

And the “Total Cell Count” value [5]?
Its value is 172.

And the “Population Apoptotic (%)” value [6]?
The value was 57%.

And the “Population Fragmented Nuclei (%)” value [6]?
The value was 3%.

What about the “Population Healthy Nuclei (%)” value [6] of the same compound?
The value was 87%.

What about the “Population Hoechst High Intensity Objects (%)” value [6] of the same compound?
Its value is 2%.

What about the “Population Membrane Permeable-Phenotype (%)” value [6] of the same compound?
Its value is 4%.

And the “Population Mitochondria Different-Phenotype (%)” value [6]?
The value was 20%.

And the “Population Mitotic Cells (%)” value [6]?
The value was 42%.

What about the “Population Normal (%)” value [6] of the same compound?
The value was 97%.

And the “Population Pyknosed Nuclei (%)” value [6]?
Its value is 8%.

And the “Population Tubulin-Different-Phenotype (%)” value [6]?
The value was 11%.

What about the “Total Cell Count” value [6] of the same compound?
The value was 81.

And the “Population Apoptotic (%)” value [7]?
The value was 55%.

And the “Population Fragmented Nuclei (%)” value [7]?
The value was 27%.

And the “Population Healthy Nuclei (%)” value [7]?
Its value is 33%.

And the “Population Hoechst High Intensity Objects (%)” value [7]?
Its value is 16%.

And the “Population Membrane Permeable-Phenotype (%)” value [7]?
Its value is 18%.

And the “Population Mitochondria Different-Phenotype (%)” value [7]?
The value was 67%.

And the “Population Mitotic Cells (%)” value [7]?
Its value is 44%.

What about the “Population Normal (%)” value [7] of the same compound?
The value was 83%.

And the “Population Pyknosed Nuclei (%)” value [7]?
The value was 38%.

And the “Population Tubulin-Different-Phenotype (%)” value [7]?
Its value is 94%.

And the “Total Cell Count” value [7]?
The value was 133.

What about the “Population Apoptotic (%)” value [8] of the same compound?
Its value is 83%.

And the “Population Fragmented Nuclei (%)” value [8]?
Its value is 7%.

And the “Population Healthy Nuclei (%)” value [8]?
The value was 73%.

And the “Population Hoechst High Intensity Objects (%)” value [8]?
Its value is 8%.

What about the “Population Membrane Permeable-Phenotype (%)” value [8] of the same compound?
The value was 65%.

And the “Population Mitochondria Different-Phenotype (%)” value [8]?
Its value is 97%.

And the “Population Mitotic Cells (%)” value [8]?
Its value is 16%.

And the “Population Normal (%)” value [8]?
Its value is 91%.

What about the “Population Pyknosed Nuclei (%)” value [8] of the same compound?
The value was 19%.

What about the “Population Tubulin-Different-Phenotype (%)” value [8] of the same compound?
Its value is 97%.

And the “Total Cell Count” value [8]?
The value was 80.

And the “Population Apoptotic (%)” value [9]?
The value was 44%.

What about the “Population Fragmented Nuclei (%)” value [9] of the same compound?
The value was 25%.

What about the “Population Healthy Nuclei (%)” value [9] of the same compound?
The value was 55%.

What about the “Population Hoechst High Intensity Objects (%)” value [9] of the same compound?
The value was 9%.

And the “Population Membrane Permeable-Phenotype (%)” value [9]?
Its value is 16%.

And the “Population Mitochondria Different-Phenotype (%)” value [9]?
Its value is 5%.

What about the “Population Mitotic Cells (%)” value [9] of the same compound?
The value was 55%.

And the “Population Normal (%)” value [9]?
Its value is 90%.

What about the “Population Pyknosed Nuclei (%)” value [9] of the same compound?
The value was 19%.

And the “Population Tubulin-Different-Phenotype (%)” value [9]?
The value was 36%.

And the “Total Cell Count” value [9]?
The value was 167.

What about the “Population Apoptotic (%)” value [10] of the same compound?
The value was 66%.

What about the “Population Fragmented Nuclei (%)” value [10] of the same compound?
Its value is 27%.

What about the “Population Healthy Nuclei (%)” value [10] of the same compound?
Its value is 68%.

And the “Population Hoechst High Intensity Objects (%)” value [10]?
Its value is 10%.

What about the “Population Membrane Permeable-Phenotype (%)” value [10] of the same compound?
The value was 18%.

What about the “Population Mitochondria Different-Phenotype (%)” value [10] of the same compound?
Its value is 3%.

And the “Population Mitotic Cells (%)” value [10]?
The value was 33%.

What about the “Population Normal (%)” value [10] of the same compound?
The value was 89%.

What about the “Population Pyknosed Nuclei (%)” value [10] of the same compound?
The value was 3%.

What about the “Population Tubulin-Different-Phenotype (%)” value [10] of the same compound?
The value was 57%.

What about the “Total Cell Count” value [10] of the same compound?
Its value is 88.

And the “Population Apoptotic (%)” value [11]?
Its value is 69%.

And the “Population Fragmented Nuclei (%)” value [11]?
The value was 50%.

What about the “Population Healthy Nuclei (%)” value [11] of the same compound?
The value was 31%.

And the “Population Hoechst High Intensity Objects (%)” value [11]?
The value was 20%.

What about the “Population Membrane Permeable-Phenotype (%)” value [11] of the same compound?
Its value is 22%.

And the “Population Mitochondria Different-Phenotype (%)” value [11]?
Its value is 62%.

And the “Population Mitotic Cells (%)” value [11]?
The value was 30%.

What about the “Population Normal (%)” value [11] of the same compound?
The value was 79%.

What about the “Population Pyknosed Nuclei (%)” value [11] of the same compound?
The value was 18%.

And the “Population Tubulin-Different-Phenotype (%)” value [11]?
The value was 90%.

And the “Total Cell Count” value [11]?
The value was 159.

What about the “Population Apoptotic (%)” value [12] of the same compound?
The value was 75%.

What about the “Population Fragmented Nuclei (%)” value [12] of the same compound?
The value was 32%.

What about the “Population Healthy Nuclei (%)” value [12] of the same compound?
The value was 61%.

What about the “Population Hoechst High Intensity Objects (%)” value [12] of the same compound?
Its value is 5%.

And the “Population Membrane Permeable-Phenotype (%)” value [12]?
Its value is 2%.

What about the “Population Mitochondria Different-Phenotype (%)” value [12] of the same compound?
The value was 84%.

What about the “Population Mitotic Cells (%)” value [12] of the same compound?
Its value is 25%.

What about the “Population Normal (%)” value [12] of the same compound?
The value was 94%.

What about the “Population Pyknosed Nuclei (%)” value [12] of the same compound?
The value was 6%.

What about the “Population Tubulin-Different-Phenotype (%)” value [12] of the same compound?
Its value is 92%.

And the “Total Cell Count” value [12]?
Its value is 135.
